Calls of active or inactive are those of the source. No cut-off for these calls is given here.
Experiments:
[1] = target: Macrophage colony-stimulating factor 1 receptor (Homo sapiens) (UniProt P07333); test: Inhibition of CSF-1R (unknown origin) at 1000 nM relative to control
[2] = AUC (0 to t) in ICR(CD-1) mouse at 10 mg/kg, po administered via gavage by triple quadrupole mass spectrometric analysis; format: ADME, organism-based; settings: in vivo
Summary of the method: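 Oral gavage at 1 mg/mL in 1% Tween80/water to male ICR mice (18-22 g, n=3). Plasma sampled at 0.25, 0.5, 1, 2, 4, 8 and 24 h, protein precipitated with methanol:acetonitrile (1:1) containing internal standard, and quantified by UPLC-triple quadrupole MS. AUC and MRT were taken from per-animal time-concentration curves. Cmax is the maximum plasma level and Tmax the time to reach it.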

[3] = target: Mitogen-activated protein kinase 3 (Homo sapiens) (UniProt P27361); test: Inhibition of ERK1 (unknown origin) at 100 nM relative to control
[4] = target: Mitogen-activated protein kinase 3 (Homo sapiens) (UniProt P27361); test: Inhibition of ERK1 (unknown origin) at 1000 nM relative to control
[5] = target: Receptor tyrosine-protein kinase erbB-2 (Homo sapiens) (UniProt P04626); test: Inhibition of ErbB2 (unknown origin) at 10 nM relative to control
Summary of the method: (§1)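 Purified recombinant kinase domains run in ELISA on precoated poly(Glu,Tyr) 4:1 (20 µg/mL) with 10 µM ATP in 50 mM HEPES pH 7.4, 50 mM MgCl2, 0.5 mM MnCl2, 0.2 mM Na3VO4, 1 mM DTT; 1% DMSO control; 60 min at 37 °C. Phosphotyrosine read by PY99 antibody, HRP anti-mouse IgG, OPD/H2O2 at 490 nm; inhibition = [1−A490/A490control]×100%; two separate experiments.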

[6] = target: Cyclin-dependent kinase 4 (Homo sapiens) (UniProt P11802); test: Inhibition of CDK4 (unknown origin) at 100 nM relative to control
[7] = target: Tyrosine-protein kinase receptor UFO (Homo sapiens) (UniProt P30530); test: Inhibition of AXL (unknown origin) at 1000 nM relative to control
[8] = target: Macrophage colony-stimulating factor 1 receptor (Homo sapiens) (UniProt P07333); test: Inhibition of CSF-1R (unknown origin) at 100 nM relative to control
[9] = target: ALK tyrosine kinase receptor (Homo sapiens) (UniProt Q9UM73); test: Inhibition of ALK (unknown origin) at 100 nM relative to control
[10] = Efflux ratio of permeability in human Caco2 cells at 5 uM after 120 mins by LC-MS/MS analysis; format: ADME, cell-based; settings: Caco-2
Summary of the method: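 Caco-2 (C2BBe1) monolayers grown to confluence on collagen-coated transwell polycarbonate membranes. Compound at 5 μM added apically or basolaterally in HBSS with 10 mM HEPES at pH 7.4 and 6.8. Duplicate samples taken at 120 min and analysed by LC-MS/MS. Efflux ratio = Papp(B→A)/Papp(A→B).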

[11] = test system: NCI-H2286; test: Antitumor activity against human NCI-H2286 cells xenografted in SCID mouse assessed as tumor growth inhibition at 10 mg/kg, po qd for 10 consecutive days relative to control; format: functional; settings: read-out: TGI
Summary of the method: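 NCI-H2286 xenograft established by s.c. fragment implantation. At 100-150 mm³ mice were randomized (vehicle n=10, treated n=5) and given compound orally once daily for 10 days. Tumour volume = length×width²/2, measured twice weekly. TGI taken on the final day from change in volume relative to vehicle, with Student's t-test.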

[12] = target: Mitogen-activated protein kinase 1 (Homo sapiens) (UniProt P28482); test: Inhibition of ERK2 (unknown origin) at 10 nM relative to control
[13] = target: Ephrin type-A receptor 2 (Homo sapiens) (UniProt P29317); test: Inhibition of EPH-A2 (unknown origin) at 100 nM relative to control; summary of the method: as §1
[14] = target: ALK tyrosine kinase receptor (Homo sapiens) (UniProt Q9UM73); test: Inhibition of ALK (unknown origin) at 10 nM relative to control
[15] = target: Tyrosine-protein kinase JAK2 (Homo sapiens) (UniProt O60674); test: Inhibition of JAK2 (unknown origin) at 100 nM relative to control; summary of the method: as §1
[16] = test system: T1, Discoidin domain-containing receptor 2 (Homo sapiens), Q16832 [I638F]; test: Inhibition of DDR2 I638F mutant in human NCI-H2286 cells assessed as decrease in ERK phosphorylation at […] after 2 hrs by Western blot analysis; format: cell-based
T1 sequence (whole entry): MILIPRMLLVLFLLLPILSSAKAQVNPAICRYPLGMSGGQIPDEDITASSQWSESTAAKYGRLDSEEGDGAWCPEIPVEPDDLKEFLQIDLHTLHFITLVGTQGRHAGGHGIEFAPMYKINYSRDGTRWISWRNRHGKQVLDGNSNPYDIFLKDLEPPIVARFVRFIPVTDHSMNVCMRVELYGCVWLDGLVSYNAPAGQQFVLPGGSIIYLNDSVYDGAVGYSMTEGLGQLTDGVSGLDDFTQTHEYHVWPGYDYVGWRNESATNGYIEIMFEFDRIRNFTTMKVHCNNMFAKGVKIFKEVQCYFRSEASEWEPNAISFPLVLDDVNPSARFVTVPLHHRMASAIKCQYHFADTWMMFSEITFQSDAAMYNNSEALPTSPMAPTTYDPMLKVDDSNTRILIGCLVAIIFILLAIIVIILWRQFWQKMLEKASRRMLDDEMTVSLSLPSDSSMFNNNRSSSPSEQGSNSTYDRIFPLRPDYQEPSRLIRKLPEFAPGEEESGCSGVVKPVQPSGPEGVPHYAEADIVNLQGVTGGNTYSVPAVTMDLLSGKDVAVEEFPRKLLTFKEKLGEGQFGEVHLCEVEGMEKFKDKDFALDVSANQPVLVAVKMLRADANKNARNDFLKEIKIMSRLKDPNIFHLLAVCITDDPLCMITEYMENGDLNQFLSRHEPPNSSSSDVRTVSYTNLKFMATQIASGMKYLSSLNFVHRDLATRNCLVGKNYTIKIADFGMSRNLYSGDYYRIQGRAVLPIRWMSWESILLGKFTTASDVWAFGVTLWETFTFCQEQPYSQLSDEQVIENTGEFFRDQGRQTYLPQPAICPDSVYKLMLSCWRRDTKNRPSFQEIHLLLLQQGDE
Summary of the method: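 NCI-H2286 cells exposed to compound for 2 h at 37 °C and lysed in SDS sample buffer. Lysates run on 10% SDS-PAGE and blotted to nitrocellulose. Membranes probed for phospho- and total DDR2, ERK and Akt, with GAPDH as loading control, and detected by HRP secondary antibody and enhanced chemiluminescence.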

[17] = test system: NCI-H1581; test: Antitumor activity against human NCI-H1581 cells xenografted in nude mouse assessed as tumor growth inhibition at 20 mg/kg, po qd for 7 to 10 days relative to control; format: functional; settings: read-out: TGI
Summary of the method: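 Female nude mice, 4-6 weeks old. NCI-H1581 cells (5×10^6 in 200 µL) injected s.c., grown to 700-800 mm³, then 1-mm³ fragments implanted s.c. by trocar. At 100-150 mm³ animals were randomized (vehicle n=12, treated n=6) and dosed orally once daily for 7 days. Tumours measured twice weekly, volume = length×width²/2. TGI calculated from change in tumour volume versus vehicle on the final day, with Student's t-test.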

Chain of Mitogen-activated protein kinase 3 (Homo sapiens) (P27361 whole entry): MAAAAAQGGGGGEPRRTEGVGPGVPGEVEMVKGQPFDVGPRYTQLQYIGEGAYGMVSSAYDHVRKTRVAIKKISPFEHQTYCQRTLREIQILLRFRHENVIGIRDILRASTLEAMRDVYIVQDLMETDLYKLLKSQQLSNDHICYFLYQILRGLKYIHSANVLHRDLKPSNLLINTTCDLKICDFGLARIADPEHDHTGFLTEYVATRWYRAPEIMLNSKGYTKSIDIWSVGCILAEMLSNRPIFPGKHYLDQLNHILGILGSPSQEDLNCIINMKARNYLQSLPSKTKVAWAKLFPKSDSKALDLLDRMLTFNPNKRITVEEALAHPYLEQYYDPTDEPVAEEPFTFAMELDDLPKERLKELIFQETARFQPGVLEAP
Chain of Macrophage colony-stimulating factor 1 receptor (Homo sapiens) (P07333 whole entry): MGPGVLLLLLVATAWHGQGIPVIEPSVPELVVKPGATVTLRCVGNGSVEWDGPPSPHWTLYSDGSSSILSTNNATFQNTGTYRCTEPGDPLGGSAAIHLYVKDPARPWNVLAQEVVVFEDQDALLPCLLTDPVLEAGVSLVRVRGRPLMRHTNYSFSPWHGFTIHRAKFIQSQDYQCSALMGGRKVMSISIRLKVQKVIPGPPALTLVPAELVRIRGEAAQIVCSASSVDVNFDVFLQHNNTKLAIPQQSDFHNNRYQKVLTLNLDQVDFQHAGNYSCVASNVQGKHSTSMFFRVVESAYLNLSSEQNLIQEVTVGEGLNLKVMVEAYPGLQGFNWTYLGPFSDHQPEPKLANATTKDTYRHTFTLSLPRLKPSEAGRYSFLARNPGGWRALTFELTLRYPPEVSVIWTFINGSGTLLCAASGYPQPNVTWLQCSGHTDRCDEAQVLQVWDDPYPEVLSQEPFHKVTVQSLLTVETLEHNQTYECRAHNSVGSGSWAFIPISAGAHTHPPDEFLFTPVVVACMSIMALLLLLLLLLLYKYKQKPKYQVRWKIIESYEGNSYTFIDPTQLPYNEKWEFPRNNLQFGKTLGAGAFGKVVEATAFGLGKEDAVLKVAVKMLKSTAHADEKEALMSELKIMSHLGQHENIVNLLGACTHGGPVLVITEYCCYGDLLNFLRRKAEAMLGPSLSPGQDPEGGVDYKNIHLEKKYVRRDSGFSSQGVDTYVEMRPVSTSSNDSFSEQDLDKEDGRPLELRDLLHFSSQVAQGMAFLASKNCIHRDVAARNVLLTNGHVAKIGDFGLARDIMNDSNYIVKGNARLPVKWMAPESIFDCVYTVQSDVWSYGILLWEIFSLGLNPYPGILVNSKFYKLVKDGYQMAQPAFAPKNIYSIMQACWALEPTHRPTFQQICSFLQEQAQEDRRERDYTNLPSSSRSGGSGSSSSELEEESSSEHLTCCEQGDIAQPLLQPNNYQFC
Chain of ALK tyrosine kinase receptor (Homo sapiens) (Q9UM73 19-1620 limits assumed): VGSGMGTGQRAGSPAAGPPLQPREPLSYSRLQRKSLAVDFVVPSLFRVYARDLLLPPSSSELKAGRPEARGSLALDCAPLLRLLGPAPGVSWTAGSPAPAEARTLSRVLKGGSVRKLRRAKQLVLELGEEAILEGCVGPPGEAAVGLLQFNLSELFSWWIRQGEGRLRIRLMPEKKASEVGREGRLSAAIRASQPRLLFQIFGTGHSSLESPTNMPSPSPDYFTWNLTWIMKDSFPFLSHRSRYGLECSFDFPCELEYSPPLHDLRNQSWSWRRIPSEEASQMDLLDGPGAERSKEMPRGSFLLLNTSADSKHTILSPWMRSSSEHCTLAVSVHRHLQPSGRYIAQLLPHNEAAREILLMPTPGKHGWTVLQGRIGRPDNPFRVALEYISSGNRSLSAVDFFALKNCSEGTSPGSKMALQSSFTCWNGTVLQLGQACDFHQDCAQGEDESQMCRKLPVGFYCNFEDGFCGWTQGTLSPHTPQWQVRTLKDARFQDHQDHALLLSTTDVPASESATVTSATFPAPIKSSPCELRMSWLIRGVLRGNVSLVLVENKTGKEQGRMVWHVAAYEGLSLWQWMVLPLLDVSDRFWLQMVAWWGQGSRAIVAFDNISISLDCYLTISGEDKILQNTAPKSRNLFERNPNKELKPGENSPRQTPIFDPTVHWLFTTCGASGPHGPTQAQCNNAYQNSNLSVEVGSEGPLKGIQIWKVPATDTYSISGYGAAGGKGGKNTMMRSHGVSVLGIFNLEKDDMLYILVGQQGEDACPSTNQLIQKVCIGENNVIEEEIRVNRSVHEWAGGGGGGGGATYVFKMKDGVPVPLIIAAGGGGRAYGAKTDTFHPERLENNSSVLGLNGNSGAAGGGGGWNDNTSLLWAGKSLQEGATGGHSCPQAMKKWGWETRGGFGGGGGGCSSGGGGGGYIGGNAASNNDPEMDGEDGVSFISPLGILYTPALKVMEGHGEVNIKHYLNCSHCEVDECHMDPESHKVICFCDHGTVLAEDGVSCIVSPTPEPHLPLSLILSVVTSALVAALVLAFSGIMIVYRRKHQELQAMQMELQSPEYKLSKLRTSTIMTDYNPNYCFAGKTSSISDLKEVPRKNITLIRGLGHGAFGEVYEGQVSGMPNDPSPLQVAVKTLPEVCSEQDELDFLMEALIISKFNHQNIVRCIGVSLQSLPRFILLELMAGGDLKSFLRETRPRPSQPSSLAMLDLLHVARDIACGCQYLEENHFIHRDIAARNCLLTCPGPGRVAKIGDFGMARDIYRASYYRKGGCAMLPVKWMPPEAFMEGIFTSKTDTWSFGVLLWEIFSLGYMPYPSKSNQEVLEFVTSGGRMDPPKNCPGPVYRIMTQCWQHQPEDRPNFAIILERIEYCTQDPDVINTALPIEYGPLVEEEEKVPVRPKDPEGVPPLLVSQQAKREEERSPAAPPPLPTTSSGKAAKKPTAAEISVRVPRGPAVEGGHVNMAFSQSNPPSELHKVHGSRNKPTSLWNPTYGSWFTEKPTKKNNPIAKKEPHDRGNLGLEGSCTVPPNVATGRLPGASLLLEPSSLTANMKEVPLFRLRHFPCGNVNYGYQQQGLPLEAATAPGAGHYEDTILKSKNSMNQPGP
Chain of Tyrosine-protein kinase JAK2 (Homo sapiens) (O60674 whole entry, the tested form may be a part): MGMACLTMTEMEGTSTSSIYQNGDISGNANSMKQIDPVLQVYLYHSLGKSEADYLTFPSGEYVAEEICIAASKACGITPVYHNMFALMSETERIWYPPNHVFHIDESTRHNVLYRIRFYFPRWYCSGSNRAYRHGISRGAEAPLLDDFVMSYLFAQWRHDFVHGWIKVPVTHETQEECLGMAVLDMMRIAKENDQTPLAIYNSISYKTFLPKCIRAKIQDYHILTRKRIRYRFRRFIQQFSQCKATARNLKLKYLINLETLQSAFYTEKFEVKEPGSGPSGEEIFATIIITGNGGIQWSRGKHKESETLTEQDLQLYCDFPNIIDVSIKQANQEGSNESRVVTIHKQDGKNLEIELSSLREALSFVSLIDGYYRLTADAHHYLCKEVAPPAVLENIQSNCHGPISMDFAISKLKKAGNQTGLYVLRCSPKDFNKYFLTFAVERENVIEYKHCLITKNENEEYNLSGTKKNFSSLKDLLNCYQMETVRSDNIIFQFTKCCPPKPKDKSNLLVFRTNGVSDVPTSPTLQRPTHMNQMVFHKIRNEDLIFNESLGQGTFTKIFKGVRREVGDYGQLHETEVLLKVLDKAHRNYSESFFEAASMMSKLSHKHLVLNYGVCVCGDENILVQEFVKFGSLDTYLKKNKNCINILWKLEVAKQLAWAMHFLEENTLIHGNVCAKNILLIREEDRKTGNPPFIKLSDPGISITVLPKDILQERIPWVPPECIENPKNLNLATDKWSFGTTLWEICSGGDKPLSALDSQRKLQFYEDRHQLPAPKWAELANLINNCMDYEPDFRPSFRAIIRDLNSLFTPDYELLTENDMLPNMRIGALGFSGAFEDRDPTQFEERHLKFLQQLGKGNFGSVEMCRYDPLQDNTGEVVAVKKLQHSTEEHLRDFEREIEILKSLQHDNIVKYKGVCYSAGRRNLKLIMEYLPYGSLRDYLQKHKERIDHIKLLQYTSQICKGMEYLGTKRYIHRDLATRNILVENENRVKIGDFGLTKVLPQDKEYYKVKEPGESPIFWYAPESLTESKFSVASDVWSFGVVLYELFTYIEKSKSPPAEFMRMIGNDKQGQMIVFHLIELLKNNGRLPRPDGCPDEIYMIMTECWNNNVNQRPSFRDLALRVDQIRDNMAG
Chain of Mitogen-activated protein kinase 1 (Homo sapiens) (P28482 whole entry): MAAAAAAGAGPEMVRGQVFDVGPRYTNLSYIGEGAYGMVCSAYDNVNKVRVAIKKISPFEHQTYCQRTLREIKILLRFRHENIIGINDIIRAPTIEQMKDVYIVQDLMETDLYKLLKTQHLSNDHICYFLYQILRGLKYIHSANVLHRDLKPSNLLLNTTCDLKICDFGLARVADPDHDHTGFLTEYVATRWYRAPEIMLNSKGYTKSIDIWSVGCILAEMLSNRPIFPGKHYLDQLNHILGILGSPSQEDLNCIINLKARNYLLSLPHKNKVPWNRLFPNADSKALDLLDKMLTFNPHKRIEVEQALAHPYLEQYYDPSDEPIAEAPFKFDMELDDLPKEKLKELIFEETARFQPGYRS
Chain of Cyclin-dependent kinase 4 (Homo sapiens) (P11802 whole entry): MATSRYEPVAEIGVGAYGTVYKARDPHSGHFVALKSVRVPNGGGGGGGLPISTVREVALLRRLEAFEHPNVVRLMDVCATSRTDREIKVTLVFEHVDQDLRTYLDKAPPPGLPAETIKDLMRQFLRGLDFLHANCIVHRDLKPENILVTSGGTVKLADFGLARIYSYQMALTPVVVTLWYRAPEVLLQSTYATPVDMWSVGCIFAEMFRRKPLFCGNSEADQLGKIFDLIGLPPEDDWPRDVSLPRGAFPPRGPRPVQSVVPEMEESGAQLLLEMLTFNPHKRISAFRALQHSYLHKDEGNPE

Cc1ccc(C(=O)Nc2cccc(C(F)(F)F)c2)cc1-c1ccc2c(-c3cnn(C4CC4)c3)n[nH]c2c1 showed an inhibition [1] of 94.2%, an AUC(0-t) [2] of 7640 ng·h/mL and an inhibition [3] of 0.6%. The inhibition [4] was 3.8%, the inhibition [5] was 8.2% and the inhibition [6] was 6.8%. The inhibition [7] was 99.8%, the inhibition [8] was 83.4% and the inhibition [9] was 71.7%. It also gave an efflux ratio at 2 h, 5 µM [10] of 1.1, an inhibition in vivo at 10 mg/kg [11] of 82.8% and an inhibition [12] of 0.3%. It also gave an inhibition [13] of 100%, an inhibition [14] of 60% and an inhibition [15] of 2.5%. For the same molecule, the inhibition [16] was “Active” and the inhibition in vivo at 20 mg/kg [17] was 98.1%.

Reference: ChEMBL document CHEMBL4411287, “Discovery and optimization of a series of 3-substituted indazole derivatives as multi-target kinase inhibitors for the treatment of lung squamous cell carcinoma” (Eur J Med Chem, 2019)
